Test results taken from BindingDB's records for doi:10.1021/jm200203f (Washington University, 2011).

How the values were obtained:
D(3) dopamine receptor = D(3) dopamine receptor (Homo sapiens, UniProt P35462); assay: Displacement of [125I]IABN from human dopamine D3 receptor expressed in HEK293 cells after 60 mins by gamma counting
[1] = biological target: T1, 5-hydroxytryptamine receptor 1A (Homo sapiens, UniProt P08908); assay: Displacement of [3H]8-OH-DPAT from human 5HT1A receptor after 60 mins by liquid scintillation counting
T1 sequence (P08908 whole entry): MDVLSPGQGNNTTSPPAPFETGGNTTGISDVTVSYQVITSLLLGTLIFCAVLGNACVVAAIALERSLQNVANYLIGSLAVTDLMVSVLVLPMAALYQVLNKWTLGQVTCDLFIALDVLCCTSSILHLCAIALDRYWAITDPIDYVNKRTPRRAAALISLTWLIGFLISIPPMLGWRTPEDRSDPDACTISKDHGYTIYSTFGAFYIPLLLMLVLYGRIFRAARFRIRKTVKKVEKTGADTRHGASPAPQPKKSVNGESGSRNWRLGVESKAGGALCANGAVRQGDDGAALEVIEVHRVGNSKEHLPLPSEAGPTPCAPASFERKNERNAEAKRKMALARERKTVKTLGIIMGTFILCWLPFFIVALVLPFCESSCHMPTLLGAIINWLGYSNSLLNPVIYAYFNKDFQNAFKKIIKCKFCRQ
Summary of the method: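 Inhibitor spanned 0.1 nM–10 µM or 0.01 nM–1 µM; 10 µM WAY-100635 defined nonspecific binding. Cold wash, filtration, scintillation counting; IC50 by nonlinear regression.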

D(2) dopamine receptor = D(2) dopamine receptor (Homo sapiens, UniProt P14416); assay: Displacement of [125I]IABN from human dopamine D2 long receptor expressed in HEK293 cells after 60 mins by gamma counting
[2] = biological target: Sigma non-opioid intracellular receptor 1 (Cavia porcellus, UniProt Q60492); assay: Displacement of (+)-[3H]pentazocine from sigma 1 receptor in guinea pig brain membrane homogenates after 90 mins by liquid scintillation counting
[3] = biological target: T2, Vesicular acetylcholine transporter (Homo sapiens, UniProt Q16572); assay: Displacement of (-)-[3H]vesamicol from human VAChT expressed in rat PC12 A123.7 cells after 20 hrs
T2 sequence (Q16572 whole entry): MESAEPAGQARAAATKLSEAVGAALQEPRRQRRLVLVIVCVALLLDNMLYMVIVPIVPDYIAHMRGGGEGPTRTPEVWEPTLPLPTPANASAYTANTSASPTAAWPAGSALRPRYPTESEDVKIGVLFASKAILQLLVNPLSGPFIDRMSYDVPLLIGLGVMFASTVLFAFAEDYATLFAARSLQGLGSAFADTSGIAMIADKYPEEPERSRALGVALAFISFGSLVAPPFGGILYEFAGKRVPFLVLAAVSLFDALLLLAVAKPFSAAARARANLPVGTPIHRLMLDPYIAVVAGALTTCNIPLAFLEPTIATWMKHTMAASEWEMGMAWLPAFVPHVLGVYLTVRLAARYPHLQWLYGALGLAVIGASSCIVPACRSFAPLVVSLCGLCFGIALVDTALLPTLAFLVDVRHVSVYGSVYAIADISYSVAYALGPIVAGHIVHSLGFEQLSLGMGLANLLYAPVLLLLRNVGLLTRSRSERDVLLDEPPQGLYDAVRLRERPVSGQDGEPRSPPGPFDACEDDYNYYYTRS

Sequence of Sigma non-opioid intracellular receptor 1 (Q60492 whole entry): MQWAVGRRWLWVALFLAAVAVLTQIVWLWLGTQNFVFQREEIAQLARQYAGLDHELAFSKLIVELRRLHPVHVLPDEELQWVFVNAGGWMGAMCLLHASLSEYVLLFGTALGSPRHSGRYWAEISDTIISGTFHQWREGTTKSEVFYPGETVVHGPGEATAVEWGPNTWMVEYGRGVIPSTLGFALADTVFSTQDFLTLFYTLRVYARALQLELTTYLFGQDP
Sequence of D(2) dopamine receptor (P14416 whole entry): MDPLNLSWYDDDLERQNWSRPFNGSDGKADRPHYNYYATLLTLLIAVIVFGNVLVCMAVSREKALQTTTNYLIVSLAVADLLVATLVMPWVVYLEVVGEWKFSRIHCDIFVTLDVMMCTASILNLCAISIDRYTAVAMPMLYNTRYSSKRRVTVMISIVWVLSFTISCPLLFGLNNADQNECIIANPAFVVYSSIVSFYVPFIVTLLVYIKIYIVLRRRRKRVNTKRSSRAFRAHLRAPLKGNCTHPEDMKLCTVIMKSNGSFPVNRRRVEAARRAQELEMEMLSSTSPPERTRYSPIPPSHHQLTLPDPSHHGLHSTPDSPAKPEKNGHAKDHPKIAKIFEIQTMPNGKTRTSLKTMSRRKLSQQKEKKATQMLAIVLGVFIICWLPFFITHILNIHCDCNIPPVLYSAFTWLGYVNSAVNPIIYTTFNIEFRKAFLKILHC
Sequence of D(3) dopamine receptor (P35462 as listed by the source): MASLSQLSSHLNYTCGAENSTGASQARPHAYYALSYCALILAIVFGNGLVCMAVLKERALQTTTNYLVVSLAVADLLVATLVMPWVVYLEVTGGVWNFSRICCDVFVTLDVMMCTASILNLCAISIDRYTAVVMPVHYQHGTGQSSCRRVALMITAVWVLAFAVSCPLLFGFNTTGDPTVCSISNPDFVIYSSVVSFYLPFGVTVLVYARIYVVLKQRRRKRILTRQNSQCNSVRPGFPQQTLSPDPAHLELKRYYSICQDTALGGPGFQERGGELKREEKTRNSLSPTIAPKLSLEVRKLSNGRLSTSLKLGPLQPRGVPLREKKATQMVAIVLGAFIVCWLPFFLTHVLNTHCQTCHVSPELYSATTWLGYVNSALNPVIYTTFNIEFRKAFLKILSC

| SMILES | Ki (D(3) dopamine receptor) [nM] | Ki [1] [nM] | Ki (D(2) dopamine receptor) [nM] | Ki [2] [nM] | Ki [3] [nM] |
| --- | --- | --- | --- | --- | --- |
| O=C(c1ccc(F)cc1)C1CCN([C@H]2CCN(Cc3ccc(F)cc3)C[C@@H]2O)CC1 | > 20000 | 2540 | 1350 | 0.48 |  |
| COc1ccc(C(=O)C2CCN([C@H]3CCN(Cc4ccc(F)cc4)C[C@@H]3O)CC2)cc1 | > 15000 |  | 1490 |  |  |
| O=C(c1ccc(F)cc1)C1CCN([C@H]2CCN(C(=O)c3ccc(F)cc3)C[C@@H]2O)CC1 |  |  |  | 3140 | 3600 |
| O=C(c1ccc(F)cc1)C1CCN([C@H]2CN(Cc3cccnc3)CC[C@@H]2O)CC1 |  |  |  | 1160 | 237 |
| COc1ccc(C(=O)C2CCN([C@H]3CN(Cc4ccccc4)CC[C@@H]3O)CC2)cc1 |  |  |  | 208 | 36 |
| COc1ccc(C(=O)C2CCN([C@H]3CN(Cc4cccnc4)CC[C@@H]3O)CC2)cc1 |  |  |  | 2220 | 107 |
